{"source": "BindingDB's records for doi:10.1021/jm201131n", "about": "(Academia Sinica, 2011)", "key": {"[1]": {"biological_target": "T1, Glutathione S-transferase A2 (Homo sapiens, UniProt P09210)", "T1 sequence (P09210 whole entry)": "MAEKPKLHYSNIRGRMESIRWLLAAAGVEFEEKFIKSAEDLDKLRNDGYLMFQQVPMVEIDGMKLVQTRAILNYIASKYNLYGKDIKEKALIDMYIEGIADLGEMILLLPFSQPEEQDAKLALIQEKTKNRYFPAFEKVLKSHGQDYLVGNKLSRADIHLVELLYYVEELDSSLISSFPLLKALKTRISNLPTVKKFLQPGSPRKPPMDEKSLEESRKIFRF", "assay": "Inhibition of human GSTA2 using GSH as substrate after 3 mins by spectrophotometry", "method_in_brief": "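Human GST enzyme preincubated with inhibitor (0–200 μM) in 100 mM potassium phosphate pH 6.5 at 37 °C (GSTM1 at 32 ng). Reaction started with GSH (final 2 mM) and followed at 340 nm for 3 min. IC50 by nonlinear regression, mean ± SEM, n = 3. Percent inhibition at 100 μM is not corrected for glutathione conjugate formation.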"}, "[2]": {"biological_target": "Glutathione S-transferase P (Homo sapiens, UniProt P09211)", "sequence (P09211 whole entry)": "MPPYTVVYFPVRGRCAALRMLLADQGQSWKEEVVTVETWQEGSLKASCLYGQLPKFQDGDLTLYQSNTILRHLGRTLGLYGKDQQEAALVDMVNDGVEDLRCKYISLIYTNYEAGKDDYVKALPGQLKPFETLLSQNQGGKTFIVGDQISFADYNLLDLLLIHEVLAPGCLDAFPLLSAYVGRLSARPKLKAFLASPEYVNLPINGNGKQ", "assay": "Inhibition of human GSTP1-1 using GSH as substrate after 3 mins by spectrophotometry"}}}
{"smiles": "CO[C@H]1CC(COC(C)=O)C(=O)C(=O)[C@H]1O", "note": "(stereo partly specified)", "values": [{"measurement": "IC50", "setting": "[1]", "value": "> 100", "unit": "µM"}, {"measurement": "IC50", "setting": "[2]", "value": "> 100", "unit": "µM"}]}
{"smiles": "CO[C@]1(C)O[C@H]2[C@H](O)C(C=O)CC(=O)[C@@H]2O[C@@]1(C)OC", "note": "(stereo partly specified)", "values": [{"measurement": "IC50", "setting": "[1]", "value": "> 100", "unit": "µM"}]}
{"smiles": "CC(=O)OCC1C[C@@H](O)[C@H](O)C(=O)C1=O", "note": "(stereo partly specified)", "values": [{"measurement": "IC50", "setting": "[1]", "value": "> 100", "unit": "µM"}, {"measurement": "IC50", "setting": "[2]", "value": "> 100", "unit": "µM"}]}
{"smiles": "CC(=O)OCC1CC(O)[C@H](O)C(=O)C1=O", "note": "(stereo partly specified)", "values": [{"measurement": "IC50", "setting": "[1]", "value": "> 100", "unit": "µM"}, {"measurement": "IC50", "setting": "[2]", "value": "> 100", "unit": "µM"}]}
{"smiles": "CC(=O)OCC1C[C@H](O)[C@H](O)C(=O)C1=O", "note": "(stereo partly specified)", "values": [{"measurement": "IC50", "setting": "[1]", "value": "> 100", "unit": "µM"}, {"measurement": "IC50", "setting": "[2]", "value": "> 100", "unit": "µM"}]}
{"smiles": "CO[C@@H]1CC(COC(C)=O)C(=O)C(=O)[C@H]1O", "note": "(stereo partly specified)", "values": [{"measurement": "IC50", "setting": "[1]", "value": "> 100", "unit": "µM"}, {"measurement": "IC50", "setting": "[2]", "value": "> 100", "unit": "µM"}]}
